Only some compounds are listed: those with a hit (about 5.1% of all), similar ones and a draw of the others.
STAT1 blocker = STAT1 signaling inhibitors, primary screen, cell-based, HTS, luciferase reporter; NIH 3T3 STAT1-luciferase reporter, IFN-gamma, luminescence; inhibition, % at 5.5 µM; AID 920, 2007; 200,000 compounds, 0.35% hits;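 active = inhibition above a set limit, the mean inhibition across all tested compounds plus 3 SD, cut at about 34% in these data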;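 note: 0% = IFN-gamma with DMSO and 100% = IFN-gamma with 300 µM nifuroxazide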
STAT1 activator = STAT1 signaling activators, primary screen, cell-based, HTS, luciferase reporter; NIH 3T3 STAT1-luciferase reporter, IFN-gamma, luminescence; 100% = IFN-gamma alone, no compound; activation (% of control), % at 5.5 µM; 200,000 compounds, 2.6% hits;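 active = activation above the screen-wide mean activation plus 3 SD, cut at about 130% in these data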;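 note: raw ratio to IFN-gamma control signal so 100% means no change and 0% no light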
NF-kB expr up = activators of NF-kB expression in neurons, primary screen, cell-based, HTS. human neuronal cells, NF-kB reporter expression; stronger effect = higher value. fold change at 12.5 µM. 190,000 compounds, 1.6% hits; in the data active = fold change above about 3.3
STAT3 inh = IL-6 driven STAT3 reporter inhibitors, primary screen, U3A cells, luciferase, luminescence, MLSCN library; IL-6 STAT3-luciferase reporter; host cell line lacks STAT1; inhibition, % at 5.5 µM; 190,000 compounds, 0.89% hits; AID 862, 2007;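 active = inhibition above the mean inhibition across all screened compounds plus 3 SD, cut at about 44% in these data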;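 note: 0% = DMSO only wells and 100% = 100 µM nifuroxazide control wells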
APP 5'UTR act = activators of APP 5'UTR luciferase reporter, primary screen, SH-SY5Y cells; 190,000 compounds, 1% hits; SH-SY5Y APP 5'UTR luciferase reporter, luminescence; zero percent = DMSO vehicle wells; activation, % at 2 µM; AID 1276, 2008;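 active = activation above a set limit, based on mean plus 3 SD of controls, cut at about 140% in these data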
STAT3 act = IL-6 driven STAT3 reporter potentiators, primary screen, U3A cells, luciferase, luminescence, MLSCN library; activation (% of control), % at 5.6 µM; AID 871, 2007; IL-6 STAT3-luciferase reporter; 100% = signal with IL-6 EC80 alone; 190,000 compounds, 0.91% hits;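 active = activation above the screen-wide mean of compound activation plus 3 SD, cut at about 130% in these data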;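 note: 0% = background luminescence of wells with medium and substrate only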
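Detection: reporter luminescence signal / Assay system: STAT1-lacking human U3A cells, STAT3 luciferase reporter / Incubation: compound pre-incubation 1 h before IL-6, then 6 h stimulation at 37 °C / Control set: IL-6-only high control / Read-out: % activation relative to IL-6 control / Probe or stimulus: Interleukin-6, 33 ng/mL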
Numbers without * were called inactive; . = no result shown.

SMILES	STAT1 blocker	STAT1 activator	NF-kB expr up	STAT3 inh	APP 5'UTR act	STAT3 act
Cn1ncc2c(Nc3ccc4ccccc4c3)ncnc21	-50	145*	2.5	2	81	103
COc1ccc(NS(=O)(=O)c2cccc(-c3nnc4n3CCCCC4)c2)cc1	-2	102	1	-5	-6	106
COc1ccc(-c2cn3c4c(sc3n2)CCCC4)cc1	-11	124	7.4*	21	130	83
Cc1cc(C)cc(OCC(=O)OCC(=O)c2ccc3c(c2)NC(=O)CO3)c1	-10	109	3.6*	-6	.	103
O=[N+]([O-])c1ccc2nc(-c3ccc(Cl)cc3)n(OCc3ccccc3)c2c1	-32	129*	4.5*	11	.	96
Cn1c2c(c(=O)n(C)c1=O)C1c3cc(Cl)ccc3OCC1CO2 (stereo unspecified)	-8	107	1.3	0	13	101
CCOC(=O)N1CCN(CC(=O)Nc2c(C(=O)OC)[nH]c3ccccc23)CC1	1	99	1	-2	13	105
CCCOC1CCCN(C(=O)CCc2nnc(CCCCc3ccccc3)o2)C1 (stereo unspecified)	-21	117	1.3	8	21	97
CN(C)/C=N/NC(=O)c1ccc(Cl)cc1	-5	104	1.2	5	-6	98
CCN(CC)C(=O)CCSc1nnc(-c2ccco2)o1	-7	106	1.3	7	10	99
Cc1ccc(-c2cc3nc(C)cc(C)n3n2)cc1	-37	134*	5.1*	-51	171*	152*
CN(C)/C=N/c1cnc(C(=O)c2ccc(Cl)cc2)n1C	-50	146*	3.8*	5	19	103
COc1ccc(-c2nc3cc([N+](=O)[O-])ccc3o2)cc1	-56	150*	5.2*	25	170*	87
O=C(c1ccco1)n1c(=S)nc2ccccn21	-48	144*	5.4*	1	87	106
COc1ccc(-c2cc(-c3ccccc3)c(C#N)c(S(C)=O)n2)cc1 (stereo unspecified)	-5	105	3.6*	-4	.	109
Cc1nc(NC(=O)/C=C/c2ccccc2)n[nH]1	16	85	0.77	13	-19	87
CC(C)Sc1nnc(-c2c[nH]c3ccccc23)n1C	-13	112	1.9	10	.	99
Cc1ccc(C(=O)c2cc3ccccc3o2)cc1C	-40	136*	3.7*	-4	127	107
COc1c(C)cccc1C(=O)Nc1ccc(N2CCN(S(C)(=O)=O)CC2)cc1	-49	145*	2	6	35	97
COC(=O)c1cc2ccsc2n1CC(=O)Nc1ccc(N(C)C)cc1	9	91	0.96	2	-1	100
Nc1ccccc1SCC(=O)N1CCc2ccccc21	-17	116	1.8	10	20	94
COC(=O)c1sccc1N/N=C/c1ccc(OC)c(OC)c1OC	-28	129*	3	4	66	95
O=c1c2c3c(sc2ncn1/N=C/c1ccc([N+](=O)[O-])o1)CCCC3	4	96	4*	-3	-19	111
COc1cc(/C=N/n2c(C)n[nH]c2=S)ccc1OCc1ccc(F)cc1	-33	129*	2	8	49	93
Fc1ccc2nc(Nc3ccccc3)sc2c1	-43	140*	3.7*	11	66	97
SMILES	STAT1 blocker	STAT1 activator	NF-kB expr up	STAT3 inh	APP 5'UTR act	STAT3 act
Cc1ccc(-c2nnc(CSc3nnc(C)s3)o2)cc1	-10	109	1.6	-9	12	108
CS(=O)(=O)N(CC(=O)NC1CCCC1)c1ccc2c(c1)OCCO2	-10	109	0.98	-2	-11	105
CCCc1[nH]c(=O)c(C#N)c2c1CCCC2	-1	101	0.96	0	9	104
Cn1ncc(Cl)c1C(=O)N1CCCc2ccccc21	2	98	0.99	1	15	99
Cc1ccc[n+](CC(=O)Nc2nc3ccccc3s2)c1	-10	108	1.1	-12	2	115
Oc1ccc(-c2nc(-c3ccc(O)c(O)c3)cs2)cc1	6	95	3.8*	-11	-94	115

Screening data: PubChem BioAssay, several laboratories
